Experimental data as given in publication PMC10746523 (iScience, 2023).
Like-named read-outs stand apart in the source and are kept apart here.

How the values were obtained:
[1] = Photophysical characterization and relative fluorescence quantum yield; format: physicochemical; conditions: for Quantum Yield (relative fluorescence quantum yield, ΦFrel): ethanol, standard coumarin 343, 405/475 nm
Method in brief: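 Relative quantum yield in ethanol: absorbance at 405 nm and fluorescence at ex/em 405/475 nm were measured for samples and for the coumarin 343 reference (Q_r 0.63 in ethanol). The refractive-index ratio was taken as 1.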

[2] = Microplate time- and pH-dependent fluorescence response to ONOO−; conditions: probe 1 μM, ONOO− 600 μM
Method in brief: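 Water-soluble probe (1 μM) was treated with ONOO⁻ (600 μM) in 50 mM MES (pH 5.8) or 50 mM Tris (pH 6.8, 7.8, 8.8). Fluorescence (ex/em 405/475 nm) was read on a microplate reader over time and expressed relative to untreated samples at t = 0 min.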

[3] = Selectivity against RONS, microplate F/F0; conditions: for F/F0: probe 1 μM
Method in brief: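 Probe (1 μM final, from a 100 μM DMSO stock) was mixed with each RONS (estimated 600 μM) in 50 mM Tris pH 7.5 containing 600 μM EDTA. HO· was generated in situ from Fe(ClO₄)₂ plus H₂O₂ (36 mM), and ¹O₂ from NaOCl plus H₂O₂. Plate fluorescence (405/475 nm) was read at 1 and 60 min; F/F₀ = 60-min reading over t₀.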

PCLS = test: Confocal imaging of PCLS exposed to nitrogen mustard; format: cell-based, mice; conditions: 75 μM TEG-TC-ONOO–, compared to 75 μM LNPs with ∼4 μM DPPC-TC-ONOO–
[4] = Solubility, stated in words; format: physicochemical; conditions: aqueous media and buffers
[5] = cited from earlier work
[6] = Determination of pKa by UV-Vis absorbance; format: physicochemical; conditions: MES and Tris buffers of different pH, pH 5.2
[7] = pH dependence of fluorescence intensity; format: physicochemical; conditions: 405/475 nm; 1 µM
[8] = Competitive oxidation assay with the ketone 1; conditions: ketone 1 (600 μM) alone treated with ONOO− (600 μM), Tris pH 7.5
Method in brief: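 Ketone-competition variant of the microplate assay in 50 mM Tris pH 7.5: ketone competitor (600 μM) with ONOO⁻ (600 μM), alone or added after the probe (1 μM) had been pre-mixed 5 min with ONOO⁻ (600 μM). Probe plus ONOO⁻ without competitor was run in parallel. Fluorescence (ex/em 405/475 nm) was followed over time.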

[9] = in ethanol, cited from earlier work

What does the source list for `O=C(Oc1ccc(CCC(=O)C(F)(F)F)cc1)Oc1ccc2cc(-n3cc(COCCOCCOCCO)nn3)c(=O)oc2c1` [TEG-TC-ONOO^–, 3-(4-((2-(2-(2-hydroxyethoxy)ethoxy)ethoxy)methyl)-1H-1,2,3-triazol-1-yl)-2-oxo-2H-chromen-7-yl (4-(4,4,4-trifluoro-3-oxobutyl)phenyl) carbonate]?
Brightness [1]: 358; Extinction Coefficient [1]: 4475 M⁻¹ cm⁻¹; Max Em [1]: 472.0 nm; Max Ex [1]: 400.0 nm; Relative brightness [1]: 1.4; Quantum Yield (relative fluorescence quantum yield, ΦFrel) [1]: 0.08; fluorescence generation ([2]; pH 5.8 and 6.8): little or no fluorescence generation; fluorescence relative to untreated sample (t = 0 min) ([2]; pH 7.8, until 30 min): up to 6.5 times; fluorescence relative to untreated sample (t = 0 min) ([2]; pH 8.8, until 30 min): ≤ 8 times; relative fluorescence enhancement for ONOO− compared to the other RONS [3]: ~36 fold; fluorescence intensity stronger than background ([3]; H2O2 600 μM, 60 min): 16%; F/F0 ([3]; H2O2 600 μM, 60 min): 1.16; increase in fluorescence ([3]; ONOO− 600 μM, 60 min): ~570%; F/F0 ([3]; ONOO− 600 μM, 60 min): 6.69; increase in fluorescence ([3]; absence of a redox species, 60 min): 13%; F/F0 ([3]; absence of a redox species, 60 min, Tris pH 7.5): 1.13; change in fluorescence ([3]; species other than ONOO−, 600 μM, 60 min): only negligible levels of change in fluorescence; F/F0 ([3]; ·NO 600 μM, 60 min): 1.03; signal within PCLS exposed to NM (405 nm excitation) (PCLS): considerably weak signals; solubility [4]: highly soluble

Which results are given for `O=NOO` [ONOOH, peroxynitrous acid]?
chemical half-life [5]: 0.63 s; pKa [5]: 6.8; biological half-life ([5]; estimated, depends on concentration of biological targets): 10–20 ms

For `O=c1oc2cc(O)ccc2cc1-n1cc(COCCOCCOCCO)nn1` [TEG-TC, 7-hydroxy-3-(4-((2-(2-(2-hydroxyethoxy)ethoxy)ethoxy)methyl)-1H-1,2,3-triazol-1-yl)-2H-chromen-2-one], which Brightness [1] is on record?
Its Brightness is 10305.

And the “Extinction Coefficient” value [1]?
The value was 15613 M⁻¹ cm⁻¹.

And the “Max Em” value [1]?
Its value is 471.4 nm.

What about the “Max Ex” value [1] of the same compound?
The value was 397.0 nm.

And the Relative brightness [1]?
The Relative brightness was 41.1.

What about the “Quantum Yield (relative fluorescence quantum yield, ΦFrel)” value [1] of the same compound?
Its value is 0.66.

What about the pKa [6] of the same compound?
Its pKa is 7.1 ± 0.1.

What about the “fluorescence signal intensity at pH 7.5–8.8 relative to pH 5.8” value [7] of the same compound?
The value was 18- to 20 fold.

Which fluorescence generation [8] does the source give for `O=C(CCc1ccc(O)cc1)C(F)(F)F` [Compound 1, 1,1,1-trifluoro-4-(4-hydroxyphenyl)butan-2-one] here?
Its fluorescence generation is “no fluorescence”.

For `O=C(O)c1cc2cc3c4c(c2oc1=O)CCCN4CCC3` [coumarin 343], which “absolute fluorescence quantum yield (ΦF)” value [9] is on record?
The value was 0.63.

What about the “quantum yield of reference standard (Qr)” value ([9]; ref Sigma Aldrich) of the same compound?
Its value is 0.63.
